Measurements: paper PMC3103643 (Journal of natural products, 2011)

Tests used:
[1] = tested on: HT-29 human colon cancer cells; test: Cytotoxicity assay; type: cell-based; conditions: three days incubation, SRB
How it was run: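 HT-29 cells were trypsinized and seeded, then treated with test compound in DMSO at serial dilutions, with DMSO as negative control and paclitaxel as positive control, for three days at 37 °C, 5% CO2. Cells were fixed for 30 min at room temperature, washed, dried overnight and stained with SRB. Dye was solubilized in tris-base buffer and read at 515 nm. ED50 came from nonlinear regression, triplicates, two independent experiments.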

p65 subunit of NF-κB = p65 subunit of NF-κB (Homo sapiens, UniProt Q04206); test: Enzyme-based ELISA NF-κB p65 inhibition assay; conditions: read-out: NF-κB p65 inhibition IC50, HeLa cell nuclear extracts
[2] = tested on: HT-29 (colon adenocarcinoma), MCF-7 (breast cancer), and MDA-MB-435 (melanoma); test: In vivo hollow fiber assay; parameters: species or system human; conditions: highest dose used 20 mg/kg; ip
How it was run: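 Hollow fibers carried HT-29, MCF-7 and MDA-MB-435 cells. Test compounds and the paclitaxel positive control were dosed ip across 1–20 mg/kg.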

Chain of p65 subunit of NF-κB (Q04206 whole entry): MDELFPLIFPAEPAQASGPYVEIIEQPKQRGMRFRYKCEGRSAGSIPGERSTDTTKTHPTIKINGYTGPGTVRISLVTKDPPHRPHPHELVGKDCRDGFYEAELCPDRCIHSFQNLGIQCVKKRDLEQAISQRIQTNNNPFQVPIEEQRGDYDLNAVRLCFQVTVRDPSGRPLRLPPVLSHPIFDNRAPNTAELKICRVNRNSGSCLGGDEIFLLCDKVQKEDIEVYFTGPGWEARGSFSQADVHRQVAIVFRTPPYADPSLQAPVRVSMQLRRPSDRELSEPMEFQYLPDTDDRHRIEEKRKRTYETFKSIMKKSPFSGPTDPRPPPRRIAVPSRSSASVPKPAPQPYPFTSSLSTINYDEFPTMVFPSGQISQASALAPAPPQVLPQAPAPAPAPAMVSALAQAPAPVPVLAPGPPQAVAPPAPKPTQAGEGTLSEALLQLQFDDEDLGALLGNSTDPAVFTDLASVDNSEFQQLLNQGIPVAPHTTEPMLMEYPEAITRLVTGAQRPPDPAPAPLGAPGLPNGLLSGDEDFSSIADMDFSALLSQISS

| Compound | cytotoxicity ED50 towards HT-29 cells [1] | IC50 (p65 subunit of NF-κB) | activity in in vivo hollow fiber assay [2] |
| --- | --- | --- | --- |
| 1,3,7-trihydroxy-2,4-diisoprenylxanthone [Compound 5] | >10 µM | 2900 nM |  |
| COc1c(OC(C)=O)cc2oc3cc(OC(C)=O)c(CC=C(C)C)c(O)c3c(=O)c2c1CC=C(C)C [Compound 8, 3,6-di-O-acetyl-α-mangostin] |  |  | inactive |
